Reference: ChEMBL document CHEMBL4414552, “Homotrimerization Approach in the Design of Thrombospondin-1 Mimetic Peptides with Improved Potency in Triggering Regulated Cell Death of Cancer Cells” (J Med Chem, 2019)
Square brackets hold non-standard residues; d marks the D form. Peptide text beside a SMILES is read from it. NMeR = CN[C@@H](CCCNC(=N)N)C(=O)O

What was measured:
MEC1 = assay: Cytotoxicity against human MEC1 cells assessed as induction of cell death at 200 uM after 6 hrs by annexin V/propidium iodide staining based flow cytometric analysis relative to control; assay type: functional
[1] = target: Leukocyte surface antigen CD47 (Homo sapiens, UniProt Q08722); assay: Binding affinity to CD47 in biotinylated human MEC1 cell membranes by biolayer interferometry
Sequence of Leukocyte surface antigen CD47 (Q08722 whole entry): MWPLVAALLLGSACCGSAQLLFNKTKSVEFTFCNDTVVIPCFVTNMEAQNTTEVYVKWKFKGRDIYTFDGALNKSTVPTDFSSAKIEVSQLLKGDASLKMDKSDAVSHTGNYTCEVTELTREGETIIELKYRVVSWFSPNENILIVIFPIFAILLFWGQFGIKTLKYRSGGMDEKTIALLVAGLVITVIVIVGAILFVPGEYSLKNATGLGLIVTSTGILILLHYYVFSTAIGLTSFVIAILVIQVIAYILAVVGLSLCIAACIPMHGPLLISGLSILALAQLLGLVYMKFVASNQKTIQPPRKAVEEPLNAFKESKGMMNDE
How it was run: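 Biotinylated membrane preparations from MEC-1 cells were loaded onto SuperStreptavidin biosensors. Binding was measured by bilayer interferometry (Octet RED96) in PBS with 0.2% BSA and 1% DMSO at 30 °C. Affinities are given as apparent Kd estimates.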

Which Activity (MEC1) does the source give for CC(C)[C@H](NC(=O)[C@H](Cc1ccc(O)cc1)NC(=O)[C@H](Cc1ccccc1)NC(=O)[C@H](CCCNC(=N)N)N(C)C(=O)[C@H](N)CCCCN)C(=O)N[C@H](C(=O)N[C@H](C(=O)N[C@@H](Cc1c[nH]c2ccccc12)C(=O)N[C@@H](CCCCN)C(=O)N[C@H](CCCCN)C(=O)O)C(C)C)C(C)C here?
Its Activity is 23%.

What about the Kd [1] of the same molecule?
The Kd was 9.5 µM.

Which results are given for CSCC[C@H](NC(=O)[C@@H](NC(=O)[C@@H](NC(=O)[C@H](Cc1ccc(O)cc1)NC(=O)[C@H](Cc1ccccc1)NC(=O)[C@H](CCCNC(=N)N)N(C)C(=O)[C@H](N)CCCCN)C(C)C)C(C)C)C(=O)N[C@@H](Cc1c[nH]c2ccccc12)C(=O)N[C@@H](CCCCN)C(=O)N[C@H](CCCCN)C(=O)O?
Activity (MEC1): 54%; Kd [1]: 21 µM

Which Activity (MEC1) does the source give for CCCC[C@H](NC(=O)[C@@H](NC(=O)[C@@H](NC(=O)[C@H](Cc1ccc(O)cc1)NC(=O)[C@H](Cc1ccccc1)NC(=O)[C@H](CCCNC(=N)N)N(C)C(C)=O)C(C)C)C(C)C)C(=O)N[C@@H](Cc1c[nH]c2ccccc12)C(=O)N[C@@H](CCCCN)C(N)=O here?
Its Activity is 51%.

What about the Kd [1] of the same molecule?
Its Kd is 20 µM.

How did the Activity (MEC1) turn out when CC(C)C[C@H](NC(=O)[C@@H](NC(=O)[C@@H](NC(=O)[C@H](Cc1ccc(O)cc1)NC(=O)[C@H](Cc1ccccc1)NC(=O)[C@H](CCCNC(=N)N)N(C)C(=O)[C@H](N)CCCCN)C(C)C)C(C)C)C(=O)N[C@@H](Cc1c[nH]c2ccccc12)C(=O)N[C@@H](CCCCN)C(=O)N[C@H](CCCCN)C(=O)O (H-[dK][NMeR]FYVVLWK[dK]-OH) was run?
Its Activity is 26%.

What about the Kd [1] of the same molecule?
Its Kd is 15 µM.

With CSCC[C@H](NC(=O)[C@@H](NC(=O)[C@H](C(C)C)N(C)C(=O)[C@H](Cc1ccc(O)cc1)NC(=O)[C@H](Cc1ccccc1)NC(=O)[C@H](CCCNC(=N)N)NC(=O)[C@H](N)CCCCN)C(C)C)C(=O)N[C@@H](Cc1c[nH]c2ccccc12)C(=O)N[C@@H](CCCCN)C(=O)N[C@H](CCCCN)C(=O)O as the molecule, how does the Activity (MEC1) read?
Its Activity is 11%.

What about the Kd [1] of the same molecule?
The Kd was 36 µM.

How did the Activity (MEC1) turn out when CC(C)[C@H](NC(=O)[C@H](Cc1ccc(O)cc1)NC(=O)[C@H](Cc1ccccc1)NC(=O)[C@H](CCCNC(=N)N)N(C)C(=O)[C@H](N)CCCCN)C(=O)N[C@H](C(=O)N[C@@H](Cc1ccc(O)cc1)C(=O)N[C@@H](Cc1c[nH]c2ccccc12)C(=O)N[C@@H](CCCCN)C(=O)N[C@H](CCCCN)C(=O)O)C(C)C was run?
Its Activity is 19%.

What about the Kd [1] of the same molecule?
Its Kd is 13 µM.

What does the source list for CSCC[C@H](NC(=O)[C@@H](NC(=O)[C@@H](NC(=O)[C@H](Cc1ccc(O)cc1)NC(=O)[C@H](Cc1ccccc1)NC(=O)[C@H](CCCNC(=N)N)N(C)C(=O)[C@H](N)CCCCN)C(C)C)C(C)C)C(=O)N[C@@H](Cc1c[nH]c2ccccc12)C(=O)N(C)[C@@H](CCCCN)C(=O)N[C@H](CCCCN)C(=O)O?
Activity (MEC1): 19%; Kd [1]: 38 µM
